Measurements taken from ChEMBL document CHEMBL4616588, “High content phenotypic screening identifies serotonin receptor modulators with selective activity upon breast cancer cell cycle and cytokine signaling pathways” (Bioorg Med Chem, 2020).
Active and inactive are the calls of the source. The calls are words filed in the database; no cut-off is given here.

Tests used:
HCC1954 [1] = experiment: Antiproliferative activity against human HCC1954 cells assessed as reduction in cell number at 10 uM incubated for 72 hrs Alamar blue assay; assay type: functional, cell-based
Method in brief: (§1)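 Parental cells in DMEM with 10% FBS and 2 mM L-glutamine at 37 °C, 5% CO2. Seeded in 96-well plates at a line-optimized density (HCC1954 and T47D, 3000 cells/well) and grown 24 h before treatment. Compounds were incubated 72 h, with 0.1% DMSO (v/v) controls. Alamar Blue was added at 10% v/v for 3 h. Fluorescence was read at ex 540/em 590 nm and normalized to plate DMSO wells.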

T47D [2] = experiment: Antiproliferative activity against human T47D cells assessed reduction in cell number at 10 uM incubated for 72 hrs by Alamar blue assay; assay type: functional, cell-based; method in brief: as §1
HCC1954 [3] = experiment: Induction of morphological changes in human HCC1954 cells assessed as number of nuclei incubated for 48 hrs by Hoechst 33342, SYTO14, Phalloidin-594, Wheat germ agglutinin-594, Concavalin-488, MitoTracker DeepRed staining based wide field fluorescent microscopic method; assay type: functional, cell-based; settings: HCC1954, 48 h
Method in brief: (§2)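 Parental HCC1954 or T47D cells were seeded at 3000 cells/well in 96-well or 1500 cells/well in 384-well optical imaging plates and grown 24 h. Compounds were given for 48 h at up to 10 μM, with 0.1% DMSO and 0.3 μM staurosporine controls. Cells were fixed in 4% paraformaldehyde for 30 min at RT, then Cell Painting stained for 30 min in the dark […]. Imaging used wide-field fluorescence, and nuclei were segmented from the Hoechst channel and counted.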

T47D [4] = experiment: Induction of morphological changes in human T47D cells assessed as number of nuclei incubated for 48 hrs by Hoechst 33342, SYTO14, Phalloidin-594, Wheat germ agglutinin-594, Concavalin-488, MitoTracker DeepRed staining based wide field fluorescent microscopic method; assay type: functional, cell-based; method in brief: as §2
HCC1954 [5] = experiment: Induction of morphological changes in human HCC1954 cells at 10 uM incubated for 48 hrs by Hoechst 33342, SYTO14, Phalloidin-594, Wheat germ agglutinin-594, Concavalin-488, MitoTracker DeepRed staining based wide field fluorescent microscopic method; assay type: functional, cell-based; method in brief: as §2
HCC1954 [6] = experiment: Antiproliferative activity against human HCC1954 cells assessed as cell viability incubated for 72 hrs Alamar blue assay; assay type: functional, cell-based; settings: HCC1954, 72 h; method in brief: as §1
T47D [7] = experiment: Antiproliferative activity against human T47D cells assessed as cell viability incubated for 72 hrs Alamar blue assay; assay type: functional, cell-based; method in brief: as §1
T47D [8] = experiment: Induction of morphological changes in human T47D cells at 10 uM incubated for 48 hrs by Hoechst 33342, SYTO14, Phalloidin-594, Wheat germ agglutinin-594, Concavalin-488, MitoTracker DeepRed staining based wide field fluorescent microscopic method; assay type: functional, cell-based; method in brief: as §2
T47D [9] = experiment: Antiproliferative activity against human T47D cells assessed reduction in cell number at 1 uM incubated for 72 hrs by Alamar blue assay; assay type: functional, cell-based; method in brief: as §1
HCC1954 [10] = experiment: Antiproliferative activity against human HCC1954 cells assessed as reduction in cell number at 1 uM incubated for 72 hrs Alamar blue assay; assay type: functional, cell-based; method in brief: as §1
T47D [11] = experiment: Effect on cell cycle pathway in human T47D cells assessed as fold enrichment in S Phase genes incubated for 24 hrs relative to control; assay type: functional
Method in brief: (§3)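 T47D cells were seeded in 6-well plates for 24 h, then drug-treated for 24 h. RNA was extracted with on-column DNase digestion and checked by A260/A280, and concentrations were normalized. 100 ng RNA was run on the nCounter PanCancer Pathways Panel. Data were normalized per NanoString protocol, and the advanced analysis module calculated differential ratios against DMSO.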

T47D [12] = experiment: Effect on cell cycle pathway in human T47D cells assessed as fold enrichment in cell cycle checkpoint genes incubated for 24 hrs relative to control; assay type: functional; method in brief: as §3
T47D [13] = experiment: Induction of cell cycle arrest in human T47D cells assessed as downregulation in CCND1 RNA incubated for 24 hrs; assay type: functional, cell-based; method in brief: as §3
T47D [14] = experiment: Effect on TNFR1 pathway in human T47D cells assessed as fold enrichment in MAPK targets/nuclear events mediated by MAP kinases incubated for 24 hrs relative to control; assay type: functional; method in brief: as §3
T47D [15] = experiment: Effect on cell cycle pathway in human T47D cells assessed as fold enrichment in G1/S transition genes incubated for 24 hrs relative to control; assay type: functional; method in brief: as §3
T47D [16] = experiment: Effect on TNFR1 pathway in human T47D cells assessed as fold enrichment in AP1 family of transcription factors incubated for 24 hrs relative to control; assay type: functional; method in brief: as §3
T47D [17] = experiment: Effect on cell cycle pathway in human T47D cells assessed as fold enrichment in mitotic genes incubated for 24 hrs relative to control; assay type: functional; method in brief: as §3
T47D [18] = experiment: Effect on TNFR1 pathway in human T47D cells assessed as fold enrichment in MAP kinase activation genes incubated for 24 hrs relative to control; assay type: functional; method in brief: as §3
T47D [19] = experiment: Induction of cell cycle arrest in human T47D cells assessed as downregulation in CCNA2 RNA incubated for 24 hrs; assay type: functional, cell-based; method in brief: as §3
T47D [20] = experiment: Effect on TNFR1 pathway in human T47D cells assessed as fold enrichment in RAF-independent MAPK1/3 activation genes incubated for 24 hrs relative to control; assay type: functional; method in brief: as §3
T47D [21] = experiment: Induction of cell cycle arrest in human T47D cells assessed as downregulation in CCNE2 RNA incubated for 24 hrs; assay type: functional, cell-based; method in brief: as §3
T47D [22] = experiment: Effect on cell cycle pathway in human T47D cells assessed as fold enrichment in cell cycle genes incubated for 24 hrs relative to control; assay type: functional; method in brief: as §3
T47D [23] = experiment: Effect on TNFR1 pathway in human T47D cells assessed as fold enrichment in TNFR1-induced proapoptotic signaling incubated for 24 hrs relative to control; assay type: functional; method in brief: as §3

| EC50 (HCC1954 [3]) [µM] | EC50 (T47D [4]) [µM] | EC50 (HCC1954 [6]) [µM] | EC50 (T47D [7]) [µM] | Compound | Activity (HCC1954 [1]) | Activity (T47D [2]) | Activity (HCC1954 [5]) | Activity (T47D [8]) | Activity (T47D [9]) | Activity (HCC1954 [10]) | also measured |
| --- | --- | --- | --- | --- | --- | --- | --- | --- | --- | --- | --- |
| > 10 | 7.7 | > 10 | > 10 | CNCCCC1c2ccccc2C=Cc2ccccc21 [PROTRIPTYLINE] | inactive | Active | inactive | Active | inactive | inactive | – |
| > 10 | 5.4 | > 10 | 8.6 | CN(C)CCCN1c2ccccc2Sc2ccc(C(F)(F)F)cc21 [TRIFLUPROMAZINE] | inactive | Active | inactive | Active | inactive | inactive | fold change (FC) (T47D [11]): 10.15; fold change (FC) (T47D [12]): 11.45; Activity (T47D [13]): Active; fold change (FC) (T47D [14]): 1.015; fold change (FC) (T47D [15]): 11.45; fold change (FC) (T47D [16]): 14.91; fold change (FC) (T47D [17]): 7.55; fold change (FC) (T47D [18]): 6.02; Activity (T47D [19]): Active; fold change (FC) (T47D [20]): 6.96; Activity (T47D [21]): Active; fold change (FC) (T47D [22]): 7.33; fold change (FC) (T47D [23]): 17.4 |
